# Reference: ChEMBL document CHEMBL1127837, “6,9-Bis[(aminoalkyl)amino]benzo[g]isoquinoline-5,10-diones. A novel class of chromophore-modified antitumor anthracene-9,10-diones: synthesis and antitumor evaluations” (J Med Chem, 1994)
# “And” between values parts separate entries of the source, which are not always exact repeats. Identical values can stand only once.
# What was measured:
# LoVo = test: Tested in vitro for cytotoxic activity against Human colon Adenocarcinoma sensitive cell line (LoVo); format: functional, cell-based
# Method in brief: (§1)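 LoVo and doxorubicin-resistant LoVo/Dx colon cells grown in Ham's F12 with 10% fetal calf serum, glutamine, vitamins and Hepes at 37 °C. 2.5 × 10^5 cells/mL plated and preincubated 24 h, then exposed to drug for 144 h. MTT read-out at 570 nm. IC50 (µg/mL) derived; resistance index = IC50 resistant / IC50 sensitive line.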
# L1210 = test: Tested in vitro for inhibitory activity against L1210 murine leukemia; format: functional, cell-based; conditions: Mus musculus
# Method in brief: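 L1210 suspension cells grown in McCoy's 5A with 10% horse serum, 10% CO2, 37 °C. Drug dissolved in water and added to 10^5 cells/tube at final 0.01, 0.1, 1 and 10 µg/mL.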
# LoVo/DX (Homo sapiens) = test: Tested in vitro for cytotoxic activity against Doxorubicin resistant Human colon Adenocarcinoma cell line
# [1] = Resistance index is the ratio of IC50 of resistant cell line/IC50 of sensitive cell line; format: functional; method in brief: as §1
# Mus musculus [2] = species: Mus musculus; test: The compound was tested for antitumor activity against P388 murine leukemia; format: functional
# Method in brief: (§2)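 P388 cells kept by serial ip passage (10^5 cells) in DBA2 male mice. CD2F1 mice inoculated iv with 10^6 cells on day 0. Drug given iv on days 1, 4 and 7. Daily observation for toxicity and survival over 60 days. Median survival time per group, expressed as %T/C = MST treated/MST control × 100.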
# [3] = (§3) The compound was tested for antitumor activity against P388 murine leukemia by measuring maximum tolerated dose; format: ADME, organism-based; conditions: mouse, in vivo; read-out: LD10
# Method in brief: (§4)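 CD2F1 mice were given 10^6 P388 cells iv, followed by iv treatment on days 1, 4 and 7 after transplantation. Mice were observed daily for toxicity and survival for 60 days. The value is the maximum tolerated dose, taken as LD10, or else the maximum dose administered.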
# P388 = test: Tested for antitumor activity against P388 murine leukemia; format: functional, Mus musculus; method in brief: as §2
# Mus musculus [4] = test: The compound was tested for antitumor activity against P388 murine leukemia at 22 (mg/kg/day) dose; format: functional; method in brief: as §2
# Mus musculus [5] = test: The compound was tested for antitumor activity against P388 murine leukemia at 12(mg/kg/day) dose; 0/16 toxic deaths/total no of mice; conditions: in vivo
# Mus musculus [6] = test: The compound was tested for antitumor activity against P388 murine leukemia at 8 (mg/kg/day) dose; format: functional; method in brief: as §2
# Mus musculus [7] = test: The compound was tested for antitumor activity against P388 murine leukemia at 12 (mg/kg/day) dose; format: functional; method in brief: as §2
# Mus musculus [8] = test: The compound was tested for antitumor activity against P388 murine leukemia at 60 (mg/kg/day) dose; 15/16 toxic deaths/total no of mice; format: ADME, organism-based; conditions: in vivo
# Mus musculus [9] = test: The compound was tested for antitumor activity against P388 murine leukemia at 18 (mg/kg/day) dose; 1/40 toxic deaths/total no of mice; format: ADME, organism-based; conditions: in vivo
# Mus musculus [10] = test: The compound was tested for antitumor activity against P388 murine leukemia at 18 (mg/kg/day) dose; format: functional; method in brief: as §2
# Mus musculus [11] = test: The compound was tested for antitumor activity against P388 murine leukemia at 40 (mg/kg/day) dose; format: functional; method in brief: as §2
# Mus musculus [12] = test: The compound was tested for antitumor activity against P388 murine leukemia at 40 (mg/kg/day) dose; 25/37 toxic deaths/total no of mice; format: ADME, organism-based; conditions: in vivo
# Mus musculus [13] = test: The compound was tested for antitumor activity against P388 murine leukemia at 8(mg/kg/day) dose; 0/8 toxic deaths/total no of mice; format: ADME, organism-based; conditions: in vivo
# Mus musculus [14] = test: The compound was tested for antitumor activity against P388 murine leukemia at 27 (mg/kg/day) dose; format: functional; method in brief: as §2
# Mus musculus [15] = test: The compound was tested for antitumor activity against P388 murine leukemia at 22 (mg/kg/day) dose; 1/8 toxic deaths/total no of mice; format: ADME, organism-based; conditions: in vivo
# Mus musculus [16] = species: Mus musculus; test: as §3; format: ADME, organism-based; conditions: in vivo; method in brief: as §4
# Mus musculus [17] = test: The compound was tested for antitumor activity against P388 murine leukemia at 60 (mg/kg/day) dose; format: functional; method in brief: as §2
# Mus musculus [18] = test: The compound was tested for antitumor activity against P388 murine leukemia at 27 (mg/kg/day) dose;7/55 toxic deaths/total no of mice; format: ADME, organism-based; conditions: in vivo
# Mus musculus [19] = test: The compound was tested for antitumor activity against P388 murine leukemia at 6 (mg/kg/day) dose; format: functional; method in brief: as §2
# Mus musculus [20] = test: The compound was tested for antitumor activity against P388 murine leukemia at 9 (mg/kg/day) dose; format: functional; method in brief: as §2
# Mus musculus [21] = test: The compound was tested for antitumor activity against P388 murine leukemia at 6 (mg/kg/day) dose; 0/15 -no. of toxic deaths/no. of mice; format: ADME, organism-based; conditions: in vivo
# Mus musculus [22] = test: The compound was tested for antitumor activity against P388 murine leukemia at 7.5 (mg/kg/day) dose; 0/16 -no. of toxic deaths/no. of mice; format: ADME, organism-based; conditions: in vivo
# Mus musculus [23] = test: The compound was tested for antitumor activity against P388 murine leukemia at 9 (mg/kg/day) dose; 3/8 -no. of toxic deaths/no. of mice; format: ADME, organism-based; conditions: in vivo
# Mus musculus [24] = test: The compound was tested for antitumor activity against P388 murine leukemia at 2 (mg/kg/day) dose; 0/82 -no. of toxic deaths/no. of mice; format: ADME, organism-based; conditions: in vivo
# Mus musculus [25] = species: Mus musculus; test: The compound was tested for antitumor activity against P388 murine leukemia by measuring median survival time of treated mice/median survival time of control x 100; format: functional
# Mus musculus [26] = test: The compound was tested for antitumor activity against P388 murine leukemia at 3 (mg/kg/day) dose; 12/132 -no. of toxic deaths/no. of mice; format: ADME, organism-based; conditions: in vivo
# Mus musculus [27] = test: The compound was tested for antitumor activity against P388 murine leukemia at 4 (mg/kg/day) dose; 43/48 -no. of toxic deaths/no. of mice; format: ADME, organism-based; conditions: in vivo
SMILES,IC50 (LoVo) [µg/mL],IC50 (L1210) [µg/mL],IC50 (LoVo/DX (Homo sapiens)) [µg/mL],Ratio [1],MTD [3] [mg/kg/day],T/C (P388),further results
NCCCCNc1ccc(NCCCCN)c2c1C(=O)c1ccncc1C2=O,2.27,1.5,0.83,0.4,35,–,T/C (Mus musculus [2]): 100%
O=C1c2ccncc2C(=O)c2c(NCCOCCO)ccc(NCCOCCO)c21,8.7,–,267,31,–,–,–
CN(C)CCNc1ccc(NCCN(C)C)c2c1C(=O)c1cc[n+]([O-])cc1C2=O,0.44,–,2.6,6,40,122%,–
CC(C)N(CCNc1ccc(NCCN(C(C)C)C(C)C)c2c1C(=O)c1ccncc1C2=O)C(C)C,2.5,1.8,2.8,1.1,–,–,–
O=C1c2ccncc2C(=O)c2c(NCCNCCO)ccc(NCCNCCO)c21,1.3,0.06,99.5,76,40,118%,–
CC(C)NCCNc1ccc(NCCNC(C)C)c2c1C(=O)c1ccncc1C2=O,0.3,0.03,3.4,11,–,–,–
CCCNCCNc1ccc(NCCNCCC)c2c1C(=O)c1ccncc1C2=O,0.2,0.04,2.8,14,–,–,–
CN(C)CCCNc1ccc(NCCCN(C)C)c2c1C(=O)c1ccncc1C2=O,0.15,0.3,0.36,2.4,–,–,–
COCCNCCNc1ccc(NCCNCCOC)c2c1C(=O)c1ccncc1C2=O,–,0.44,–,–,–,–,–
NCCCNc1ccc(NCCCN)c2c1C(=O)c1ccncc1C2=O,2.1,0.1,54.5,26,40,155%,–
NCCNc1ccc(NCCN)c2c1C(=O)c1cc[n+]([O-])cc1C2=O,7.3,–,62.6,10,60,200%,–
O=C1c2ccncc2C(=O)c2c(NCCN3CC3)ccc(NCCN3CC3)c21,–,0.002,–,–,–,–,–
CCN(CC)CCNc1ccc(NCCN(CC)CC)c2c1C(=O)c1ccncc1C2=O,0.29,0.06,0.69,2.4,60,122%,–
CC(=O)NCCNc1ccc(NCCNC(C)=O)c2c1C(=O)c1ccncc1C2=O,–,> 10,–,–,–,–,–
CCNCCNc1ccc(NCCNCC)c2c1C(=O)c1ccncc1C2=O,–,0.01,–,–,–,–,–
CN(C)CCNc1ccc(NCCN(C)C)c2c1C(=O)c1ccncc1C2=O,0.076,0.006,0.13,1.7,–,–,–
O=C1c2ccncc2C(=O)c2c(NCCN3CCCC3)ccc(NCCN3CCCC3)c21,0.5,0.09,0.7,1.4,60,100%,–
O=C1c2ccncc2C(=O)c2c(NCCN3CCOCC3)ccc(NCCN3CCOCC3)c21,5.32,1.1,2.3,0.4,60,122%,–
Cl.NCCNc1ccc(NCCN)c2c1C(=O)c1ccncc1C2=O,–,0.01,–,–,–,–,T/C (Mus musculus [4]): 250%; Toxic deaths (Mus musculus [5]): 0; T/C (Mus musculus [6]): 162%; T/C (Mus musculus [7]): 194%; Toxic deaths (Mus musculus [8]): 15; Toxic deaths (Mus musculus [9]): 1; T/C (Mus musculus [10]): 206%; T/C (Mus musculus [11]): 128%; Toxic deaths (Mus musculus [12]): 25; Toxic deaths (Mus musculus [13]): 0; T/C (Mus musculus [14]): 230%; Toxic deaths (Mus musculus [15]): 1; maximum tolerated dose (Mus musculus [16]): 27 mg/kg/day; T/C (Mus musculus [17]): 36%; Toxic deaths (Mus musculus [18]): 7
CNCCNc1ccc(NCCNC)c2c1C(=O)c1ccncc1C2=O.Cl,0.08,–,2.9,36,8,189%,–
O=C1c2ccccc2C(=O)c2c(NCCNCCO)ccc(NCCNCCO)c21 [AMETANTRONE],0.4,0.03,34.7,87,58,127%,–
COc1cccc2c1C(=O)c1c(O)c3c(c(O)c1C2=O)C[C@@](O)(C(=O)CO)C[C@@H]3O[C@H]1C[C@H](N)[C@H](O)[C@H](C)O1 [DOXORUBICIN],0.03,–,4,133,7.5,181%,T/C (Mus musculus [19]): 175%; T/C (Mus musculus [20]): 222%; Toxic deaths (Mus musculus [21]): 0; Toxic deaths (Mus musculus [22]): 0; Toxic deaths (Mus musculus [23]): 3
O=C1c2c(O)ccc(O)c2C(=O)c2c(NCCNCCO)ccc(NCCNCCO)c21 [MITOXANTRONE],0.009,0.009,0.25,28,3,172% and 138%,Toxic deaths (Mus musculus [24]): 0; T/C (Mus musculus [25]): 196%; Toxic deaths (Mus musculus [26]): 12; LD10 (Mus musculus [16]): 2 mg/kg/day and 4 mg/kg/day; Toxic deaths (Mus musculus [27]): 43
NCCNc1ccc(NCCN)c2c1C(=O)c1ccncc1C2=O [PIXANTRONE],0.24,–,7.2,30,–,–,–
